Results taken from ChEMBL document CHEMBL4145473, “Substituted tetrahydroisoquinolines: synthesis, characterization, antitumor activity and other biological properties” (Eur J Med Chem, 2018).
pIC50: −log10 of the molar value. One block for each compound: values may come before it. Calls of active or inactive are those of the source. The calls are words filed in the database; no cut-off is given here.

Key:
L1210 [1] = assay: Cytotoxicity against mouse L1210 cells after 48 hrs by coulter counter method; format: functional, cell-based; settings: L1210, 48 h
Method in brief: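 L1210 cells in RPMI 1640 with 2 mM L-glutamine, penicillin, streptomycin and 20% heat-inactivated horse serum at 37 °C, 5% CO2. Drugs added in DMSO (0.5% final) to exponentially growing cells seeded at 0.8 × 10^5 cells/mL. Cells counted in triplicate after 48 h by Coulter counter. IC50 taken from probit regression of percent growth inhibition against log dose.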

[2] = target: GTPase KRas (Homo sapiens) (UniProt P01116); assay: Inhibition of KRas in human SNU-C1 cells at 0.2 uM relative to control; format: cell-based
[3] = target: GTPase KRas (Homo sapiens) (UniProt P01116); assay: Inhibition of KRas in human RKO cells at 2 uM relative to control; format: cell-based
[4] = target: GTPase KRas (Homo sapiens) (UniProt P01116); assay: Inhibition of KRas in human HCT cells at 0.2 uM relative to control; format: cell-based
L1210 [5] = assay: Cell cycle arrest in mouse L1210 cells assessed accumulation of cells at 8N phase at 5 uM after 21 hrs by propidium iodide staining-based flow cytometric analysis relative to control; format: functional
Method in brief: (§1)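 L1210 leukemia cells in RPMI 1640 with 2 mM L-glutamine, penicillin, streptomycin and 20% heat-inactivated horse serum, exposed to several drug concentrations for 21 h at 37 °C, 5% CO2. Cells fixed in 70% ethanol, washed, then stained 30 min at room temperature in PBS containing RNAse and propidium iodide. Flow cytometry; result given as percentage of cells in each cell-cycle phase.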

[6] = target: GTPase KRas (Homo sapiens) (UniProt P01116); assay: Inhibition of KRas in human SNU-C1 cells at 2 uM relative to control; format: cell-based
[7] = target: GTPase KRas (Homo sapiens) (UniProt P01116); assay: Inhibition of KRas in human RKO cells at 0.2 uM relative to control; format: cell-based
[8] = target: GTPase KRas (Homo sapiens) (UniProt P01116); assay: Inhibition of KRas in human HCT cells at 20 uM relative to control; format: cell-based
[9] = target: GTPase KRas (Homo sapiens) (UniProt P01116); assay: Inhibition of KRas in human Colon 320 cells at 2 uM relative to control; format: cell-based
[10] = target: GTPase KRas (Homo sapiens) (UniProt P01116); assay: Inhibition of KRas in human RKO cells at 20 uM relative to control; format: cell-based
[11] = target: GTPase KRas (Homo sapiens) (UniProt P01116); assay: Inhibition of KRas in human Colon 320 cells at 0.2 uM relative to control; format: cell-based
[12] = target: GTPase KRas (Homo sapiens) (UniProt P01116); assay: Inhibition of KRas in human Colon 320 cells at 20 uM relative to control; format: cell-based
[13] = target: GTPase KRas (Homo sapiens) (UniProt P01116); assay: Inhibition of KRas in human HCT cells at 2 uM relative to control; format: cell-based
[14] = target: GTPase KRas (Homo sapiens) (UniProt P01116); assay: Inhibition of KRas in human SNU-C1 cells at 20 uM relative to control; format: cell-based
L1210 [15] = assay: Cell cycle arrest in mouse L1210 cells assessed accumulation of cells at G1 phase at 25 uM after 21 hrs by propidium iodide staining-based flow cytometric analysis; format: functional; method in brief: as §1
L1210 [16] = assay: Cell cycle arrest in mouse L1210 cells assessed accumulation of cells at G1 phase at 100 uM after 21 hrs by propidium iodide staining-based flow cytometric analysis; format: functional; method in brief: as §1
L1210 [17] = assay: Cell cycle arrest in mouse L1210 cells assessed accumulation of cells at G2/M phase at 50 uM after 21 hrs by propidium iodide staining-based flow cytometric analysis; format: functional; method in brief: as §1
L1210 [18] = assay: Cell cycle arrest in mouse L1210 cells assessed accumulation of cells at G2/M phase at 100 uM after 21 hrs by propidium iodide staining-based flow cytometric analysis; format: functional; method in brief: as §1
L1210 [19] = assay: Cell cycle arrest in mouse L1210 cells assessed accumulation of cells at 8N phase at 10 uM after 21 hrs by propidium iodide staining-based flow cytometric analysis relative to control; format: functional; method in brief: as §1

GTPase KRas (Homo sapiens), sequence (P01116 whole entry, looked up): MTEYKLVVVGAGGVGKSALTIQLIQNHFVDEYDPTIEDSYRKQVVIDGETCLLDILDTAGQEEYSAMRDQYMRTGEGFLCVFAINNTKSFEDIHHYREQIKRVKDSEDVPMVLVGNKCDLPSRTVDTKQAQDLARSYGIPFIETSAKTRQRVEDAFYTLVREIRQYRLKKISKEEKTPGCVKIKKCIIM

SMILES: COC(=O)CCCCCN1CCc2cc3c(cc2C1c1ccncc1)OCCO3 (stereo not drawn)
- pIC50 (L1210 [1]): < 5.00

SMILES: COc1cc2c(cc1OC)C(c1cc(OC)c(OC)c(OC)c1)N(CCO)CC2 (stereo not drawn)
- pIC50 (L1210 [1]): 4.63

SMILES: COc1cc2c(cc1OC)C(c1cc(OC)c(OC)c(OC)c1)N(CC(O)CO)CC2 (stereo not drawn)
- pIC50 (L1210 [1]): 4.82

SMILES: CCOC(=O)N1CCc2cc3c(cc2C1c1ccncc1)OCCO3 (stereo not drawn)
- pIC50 (L1210 [1]): < 5.00

SMILES: CCN(CC)CCN1CCc2cc3c(cc2C1c1cc(OC)c(OC)c(OC)c1)OCCO3 (stereo not drawn)
- pIC50 (L1210 [1]): 5.39

SMILES: CCOC(CCN1CCc2cc3c(cc2C1c1cc(OC)c(OC)c(OC)c1)OCCO3)OCC (stereo not drawn)
- pIC50 (L1210 [1]): < 5.00

SMILES: COc1cc(C2c3cc4c(cc3CCN2CCCCCC(=O)O)OCCO4)cc(OC)c1OC (stereo not drawn)
- pIC50 (L1210 [1]): 5.03

- inhibition [2]: 12.3%
- inhibition [3]: 6.3%
- inhibition [4]: 18%
- inhibition [6]: 11.5%
- inhibition [7]: 0%
- inhibition [8]: 46.5%
- inhibition [9]: 0%
- inhibition [10]: 76.7%
- inhibition [11]: 12.2%
- inhibition [12]: 78.2%
- inhibition [13]: 12.1%
- inhibition [14]: 19.7%
SMILES: COc1cc(C2c3cc4c(cc3CCN2CCO)OCCO4)cc(OC)c1OC (stereo not drawn)
- Activity (L1210 [5]): 70%
- pIC50 (L1210 [1]): 5.59

- inhibition [2]: 17.7%
- inhibition [3]: 32.9%
- inhibition [4]: 0%
- inhibition [6]: 35%
- inhibition [7]: 17.9%
- inhibition [8]: 55.9%
- inhibition [9]: 4%
- inhibition [10]: 70.5%
- inhibition [11]: 0%
- inhibition [12]: 92.5%
- inhibition [13]: 19.3%
- inhibition [14]: 42.7%
SMILES: COc1cc(C2c3cc4c(cc3CCN2c2ccc([N+](=O)[O-])cc2)OCCO4)cc(OC)c1OC (stereo not drawn)
- Activity (L1210 [15]): Active
- pIC50 (L1210 [1]): 5.34

SMILES: COc1cc(C2NCCc3cc4c(cc32)OCCO4)cc(OC)c1OC (stereo not drawn)
- Activity (L1210 [16]): Active
- pIC50 (L1210 [1]): 4.68

SMILES: CCOC(=O)CCCCCN1CCc2cc3c(cc2C1c1cc(OC)c(OC)c(OC)c1)OCCO3 (stereo not drawn)
- pIC50 (L1210 [1]): < 5.00

SMILES: O=C(O)CCCCCN1CCc2cc3c(cc2C1c1ccncc1)OCCO3 (stereo not drawn)
- pIC50 (L1210 [1]): < 5.00

SMILES: COc1cc2c(c3c1c(=O)c1ccccc1n3C)C=CC(C)(C)O2 [ACRONINE]
- Activity (L1210 [17]): Active
- pIC50 (L1210 [1]): 4.68

- inhibition [2]: 12.2%
- inhibition [3]: 10.1%
- inhibition [4]: 0%
- inhibition [6]: 2.4%
- inhibition [7]: 0%
- inhibition [8]: 56.9%
- inhibition [9]: 20.1%
- inhibition [10]: 92.7%
- inhibition [11]: 0%
- inhibition [12]: 85.3%
- inhibition [13]: 16.2%
- inhibition [14]: 57.1%
SMILES: COc1cc(C2c3cc4c(cc3CCN2CCN)OCCO4)cc(OC)c1OC (stereo not drawn)
- Activity (L1210 [15]): Active
- pIC50 (L1210 [1]): 5.70

- inhibition [2]: 10%
- inhibition [3]: 16.3%
- inhibition [4]: 12.1%
- inhibition [6]: 6%
- inhibition [7]: 0%
- inhibition [8]: 49.1%
- inhibition [9]: 8.2%
- inhibition [10]: 79.2%
- inhibition [11]: 0%
- inhibition [12]: 74.7%
- inhibition [13]: 17%
- inhibition [14]: 59.8%
SMILES: COc1cc(C2c3cc4c(cc3CCN2CC#N)OCCO4)cc(OC)c1OC (stereo not drawn)
- Activity (L1210 [16]): Active
- pIC50 (L1210 [1]): 5.38

SMILES: CCOC(=O)N1CCc2cc3c(cc2C1c1cc(OC)c(OC)c(OC)c1)OCCO3 (stereo not drawn)
- pIC50 (L1210 [1]): < 5.00

SMILES: COc1cc(C2c3cc4c(cc3CCN2CCN(C)C)OCCO4)cc(OC)c1OC (stereo not drawn)
- Activity (L1210 [15]): Active
- pIC50 (L1210 [1]): 5.43

SMILES: COc1cc(-c2nccc3cc4c(cc23)OCCO4)cc(OC)c1OC
- Activity (L1210 [18]): Active
- pIC50 (L1210 [1]): 4.60

- inhibition [2]: 6.6%
- inhibition [3]: 7.7%
- inhibition [4]: 35.9%
- inhibition [6]: 32.5%
- inhibition [7]: 95.8%
- inhibition [8]: 45.2%
- inhibition [9]: 22.5%
- inhibition [10]: 66.5%
- inhibition [11]: 0%
- inhibition [12]: 89.9%
- inhibition [13]: 16%
- inhibition [14]: 43.5%
SMILES: COc1cc(C2c3cc4c(cc3CCN2c2ccc(C#N)cc2)OCCO4)cc(OC)c1OC (stereo not drawn)
- Activity (L1210 [19]): 70%
- pIC50 (L1210 [1]): 5.44
